TAAR1 agonist: human TAAR1 agonists, primary screen, Fluo-8 calcium fluorescence, CHO RD-HGA16 cells. activation, % at 3 µM. Trace amine-associated receptor 1 (Homo sapiens), Q96RJ0. vehicle wells 0%, saturating PEA agonist 100%. 360,000 tested, 0.99% active;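 active means activation above the mean activation of all test compounds in the run plus 3 SD, cut at about 38% in these data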
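Repeats: no replicates (n 1) | Material: CHO-derived RD-HGA16 cells with stable Gα16 and human TAAR1 | Technique: Kinetic Fluo-8 calcium fluorescence | Schedule: 17-24 h seeding, 75 min 37 °C dye, 30 min RT | Evaluation: % activation from peak over basal fluorescence ratio, DMSO-to-PEA scaled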
VLA-4 inh: inhibition in human VLA-4 binding assay, primary screen, VLA-4 allosteric modulator project, MLPCN library, flow cytometry, VLA-4 expressing cells; Integrin alpha-4 (Homo sapiens), P13612; 330,000 tested, 0.2% active; ligand binding flow cytometry; inhibition, % (about 7 µM as worked out from the volumes in the protocol); in the data active means inhibition above about 50%
Target sequence (P13612 whole entry, looked up): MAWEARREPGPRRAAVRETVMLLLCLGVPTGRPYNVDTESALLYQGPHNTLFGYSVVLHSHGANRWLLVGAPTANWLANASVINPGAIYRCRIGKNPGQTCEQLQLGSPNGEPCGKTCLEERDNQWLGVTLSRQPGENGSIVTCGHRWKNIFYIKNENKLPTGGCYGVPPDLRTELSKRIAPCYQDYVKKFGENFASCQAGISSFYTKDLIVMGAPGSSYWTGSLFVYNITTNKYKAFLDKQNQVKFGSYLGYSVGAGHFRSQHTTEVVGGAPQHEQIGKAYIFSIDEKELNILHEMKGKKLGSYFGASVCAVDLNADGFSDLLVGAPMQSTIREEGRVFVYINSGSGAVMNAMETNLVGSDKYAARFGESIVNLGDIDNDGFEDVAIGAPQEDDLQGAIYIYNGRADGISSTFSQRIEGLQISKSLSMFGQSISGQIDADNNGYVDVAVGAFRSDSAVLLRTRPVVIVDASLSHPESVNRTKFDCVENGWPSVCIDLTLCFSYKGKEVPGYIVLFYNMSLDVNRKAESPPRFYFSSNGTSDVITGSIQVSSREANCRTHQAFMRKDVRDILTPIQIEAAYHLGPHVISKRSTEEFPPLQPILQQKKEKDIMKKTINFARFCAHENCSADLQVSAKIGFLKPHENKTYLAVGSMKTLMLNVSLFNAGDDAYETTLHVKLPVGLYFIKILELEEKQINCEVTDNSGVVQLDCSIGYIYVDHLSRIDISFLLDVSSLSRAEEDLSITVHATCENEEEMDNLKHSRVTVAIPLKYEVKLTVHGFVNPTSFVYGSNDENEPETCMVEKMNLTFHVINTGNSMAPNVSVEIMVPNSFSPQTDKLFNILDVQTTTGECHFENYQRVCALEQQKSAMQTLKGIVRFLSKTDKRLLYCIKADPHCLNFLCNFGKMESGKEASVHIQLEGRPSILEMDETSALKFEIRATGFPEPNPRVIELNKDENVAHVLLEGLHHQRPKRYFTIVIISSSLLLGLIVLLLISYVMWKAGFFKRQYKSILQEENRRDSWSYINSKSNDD
TAAR1 antagonist: human TAAR1 antagonists, primary screen, Fluo-8 calcium fluorescence, CHO RD-HGA16 cells; Trace amine-associated receptor 1 (Homo sapiens), Q96RJ0; 360,000 tested, 1.5% active; inhibition, % at 3 µM; antagonist;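 active means inhibition above a per-plate cutoff, the mean inhibition of test compounds on that plate plus 3 SD, cut at about 49% in these data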
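Test system: CHO RD-HGA16 cells bearing hTAAR1 | Reagent: β-PEA, EC80 | Compound dosing: 3 µM, single point | Schedule: Dye loading 75 min at 37 °C, then 30 min room temperature | Signal: Calcium fluorescence with Fluo-8 | Evaluation: Percent inhibition of PEA-evoked calcium signal, max/basal emission ratio | Control set: DMSO-only wells and EC80 β-PEA-stimulated wells | Repeats: Singlicate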
Platelet DG rel: inhibitors of platelet dense granule secretion, primary screen, cell-based, MLPCN, human platelets | AID 1663, 2009 | human platelet-rich plasma, SFLLRN dense granule ATP release, luminescence | inhibition, %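 (compounds screened at 7.5 µM in platelet-rich plasma)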 | 300,000 tested, 0.22% active;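 active means mean replicate score, as percent of positive control, at or above 50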
Rce1 inhib: yeast Rce1p protease inhibitors, primary screen, biochemical, fluorescence, cell-free homogeneous | calls only | yeast membranes, quenched prenylated peptide cleavage fluorescence | CAAX prenyl protease 2 (Saccharomyces cerevisiae (strain ATCC 204508 / S288c)), Q03530 | 290,000 tested, 0.27% active;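 active means fall in fluorescence gain of 50% or more versus controls, with final raw signal at or below 3038400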
TAAR1 ag confirm: human TAAR1 agonists, retest of hits, confirmation, Fluo-8 calcium fluorescence, CHO RD-HGA16 cells | shares compounds with TAAR1 agonist | AID 651783, 2012 | scaled: DMSO 0%, maximal phenethylamine 100% | 2,400 tested, 82% active | activation, % at 3 µM;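 active means activation above a cutoff set at the run's mean compound activation plus 3 SD, cut at about 39% in these data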
Ga16 nonsel ag: nonselective calcium mobilization agonists, CHO-Ga16 cells, counter-screen for hTAAR1 agonist project, cell-based, fluorescence, CHO-Ga16 parental line. shares compounds with TAAR1 agonist. Fluo-8 calcium fluorescence; normalized to maximal ATP response, DMSO zero. activation, % at 3 µM. 2,400 tested, 50% active;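 active means activation above the run cutoff, the mean activation over all tested wells plus 3 SD, cut at about 12% in these data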
TAAR1 desensitize: TAAR1 desensitization by agonist hits, confirmation, counter-screen for TAAR1 agonist project, cell-based, fluorescence, tachyphylaxis | CHO RD-HGA16 hTAAR1, Fluo-8 calcium, beta-PEA response inhibition | inhibition, % at 3 µM | 2,400 tested, 46% active | shares compounds with TAAR1 agonist;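 active means inhibition above the run cutoff, the mean inhibition of all test compounds plus 3 SD, cut at about 49% in these data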;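 further: beta-PEA stimulus applied at its EC80; loss of beta-PEA calcium signal after compound pretreatment read as receptor desensitization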
Ga16 nonsel ant: inhibition of ATP-evoked calcium response in CHO-Ga16 cells, counter-screen for TAAR1 agonist project, cell-based, fluorescence. shares compounds with TAAR1 agonist. CHO-Ga16 ATP-induced calcium, Fluo-8 fluorescence. inhibition, % at 3 µM. 2,400 tested, 39% active;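 active means inhibition above the plate's mean compound inhibition plus 3 SD, computed per plate, cut at about 22% in these data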
Each line names hits and unclear results; the compound was inactive in the other large screens (follow-up assays come after a bar, where shown). Most compounds without a hit are left out; they make up all but 2.6% or so of the library.

CCOc1ccc(/C(C)=N/NC(=O)c2nnn(-c3nonc3N)c2-c2cccs2)cc1	TAAR1 agonist 118.9 | TAAR1 ag confirm 117.2 | Ga16 nonsel ag 87.8 | TAAR1 desensitize inactive | Ga16 nonsel ant inactive
COc1cc(/C=C(\C#N)c2nc3ccccc3[nH]2)ccc1OC(=O)c1ccco1	none
OCC[C@@H]1C[C@H](O)[C@@H](O)[C@@]2(Cc3ccccc3O2)O1	none
COc1cccc(-c2sc3ccc(OC)cc3c2C#CCCO)c1	none (no result: Platelet DG rel, Rce1 inhib)
COc1ccc(NC(=O)N2CCCC(c3ccccc3)C2)cc1 (stereo not drawn)	TAAR1 agonist 55 | TAAR1 ag confirm 61 | Ga16 nonsel ag inactive | TAAR1 desensitize inactive | Ga16 nonsel ant inactive
CN(CC(=O)Nc1ccc(F)cc1)C(=O)Cn1c(=O)oc2ccccc21	none (no result: Platelet DG rel, Rce1 inhib)
CC(C)N(C)c1ncnc2c1ncn2[C@H]1CN(CCc2ccccc2)C[C@@H](CO)O1	TAAR1 agonist 48 (no result: VLA-4 inh, Platelet DG rel, Rce1 inhib) | TAAR1 ag confirm 63 | Ga16 nonsel ag inactive | TAAR1 desensitize inactive | Ga16 nonsel ant inactive
Cn1c(=O)c([N+](=O)[O-])c(Cl)c2ccccc21	none (no result: VLA-4 inh)
O=C(C1CC(=O)N(C2CCCCC2)C1)N1CCN(c2cccc(C(F)(F)F)c2)CC1 (stereo not drawn)	none
CCCCN(C)c1c(C)nc2ccc(C(=O)Nc3ccc(OC)c(OC)c3)cn12	TAAR1 agonist 63 (no result: VLA-4 inh, Platelet DG rel, Rce1 inhib) | TAAR1 ag confirm 85 | Ga16 nonsel ag 48 | TAAR1 desensitize inactive | Ga16 nonsel ant inactive
COc1cccc(C2NC(=S)N(Cc3ccc(Br)cc3)C(C)=C2C(C)=O)c1 (stereo not drawn)	none (no result: VLA-4 inh, Platelet DG rel, Rce1 inhib)
N#Cc1cccc(NC(=O)Nc2cccs2)c1	TAAR1 agonist 57.8 | TAAR1 ag confirm 74.3 | Ga16 nonsel ag 15.9 | TAAR1 desensitize inactive | Ga16 nonsel ant 26.7
CC(=O)Nc1ccc(S(=O)(=O)Nc2ccccc2C(=O)N2CCOCC2)cc1	none
Cc1cc(C(=O)CSc2nnnn2-c2ccccc2)c(C)n1CCc1ccccc1	TAAR1 agonist 58 | TAAR1 ag confirm 99 | Ga16 nonsel ag inactive | TAAR1 desensitize 83 | Ga16 nonsel ant inactive
COc1ccc(-n2nc3c(N4CCC(C(=O)NCC(C)c5ccccc5)CC4)nnc(C)c3c2C)cc1 (stereo not drawn)	TAAR1 agonist 59.3 | TAAR1 ag confirm 56.4 | Ga16 nonsel ag inactive | TAAR1 desensitize inactive | Ga16 nonsel ant inactive
O=C(Nc1c(F)cc(F)cc1Br)c1cc(-c2ccco2)on1	TAAR1 agonist 54.6 | TAAR1 ag confirm 55.9 | Ga16 nonsel ag inactive | TAAR1 desensitize inactive | Ga16 nonsel ant inactive
O=c1cc(-c2cccs2)oc2ccc(Cl)cc12	none
O=C(NCCc1ccc(Cl)cc1)c1ncn[nH]1	TAAR1 agonist 48.1 | TAAR1 ag confirm 45.6 | Ga16 nonsel ag inactive | TAAR1 desensitize inactive | Ga16 nonsel ant inactive
CN(C)CCNC(=O)c1ccc(-c2cnn(C)c2)c2ccoc12	none (no result: VLA-4 inh, Platelet DG rel, Rce1 inhib)
Cn1cc(CN2CCC(n3nccc3NC(=O)Cc3ccccc3)CC2)cn1	none
O=C(Nc1nnc(-c2ccccc2Cl)o1)c1nc2ccccc2s1	TAAR1 agonist 134.0, TAAR1 antagonist 73.7 | TAAR1 ag confirm 113.1 | Ga16 nonsel ag 81.1 | TAAR1 desensitize 63.8 | Ga16 nonsel ant 36.1
Cn1c(-c2ccc3c(c2)OCO3)cnc1NCc1ccccc1	none
COc1cccc(NC(=O)/C=C/c2ccco2)c1	none
O=C1c2cccc3c(N4CCCCC4)ccc(c23)C(=O)N1c1cccc(O)c1	TAAR1 agonist 120.6, TAAR1 antagonist 79.1 | TAAR1 ag confirm inactive | Ga16 nonsel ag 31.7 | TAAR1 desensitize inactive | Ga16 nonsel ant 48.1
COc1cc2nc(/C=C/c3ccc(N(C)C)cc3)sc2cc1SC	TAAR1 agonist 101, TAAR1 antagonist 52 (no result: Platelet DG rel, Rce1 inhib) | TAAR1 ag confirm 46 | Ga16 nonsel ag 93 | TAAR1 desensitize 67 | Ga16 nonsel ant 87
CC1CC(C)CN(CCCNC(=O)c2ccc3nc(N4CCCCC4)sc3c2)C1 (stereo not drawn)	none
CCCOc1cc(NCc2ccccc2)c2ncn(C(C)C)c2c1	TAAR1 agonist 61 (no result: Platelet DG rel, Rce1 inhib) | TAAR1 ag confirm 41 | Ga16 nonsel ag 18 | TAAR1 desensitize inactive | Ga16 nonsel ant inactive
CCN(c1ccccc1)S(=O)(=O)c1cccc(C(=O)OCC(=O)c2c(N)n(C)c(=O)n(C)c2=O)c1	none (no result: VLA-4 inh, Platelet DG rel, Rce1 inhib)
Nc1ncnc2c1ncn2[C@@H]1O[C@H](C(=O)N[C@@H](CO)Cc2ccccc2)[C@@H](O)[C@H]1O	none (no result: VLA-4 inh, Platelet DG rel, Rce1 inhib)
CC(C)n1cnc2c(NCc3ccccc3)cc(Cc3ccc(F)cc3)cc21	TAAR1 agonist 47 (no result: Platelet DG rel, Rce1 inhib) | TAAR1 ag confirm inactive | Ga16 nonsel ag inactive | TAAR1 desensitize inactive | Ga16 nonsel ant inactive
O=C(Nc1ccc(F)cc1)C(c1ccccc1)N1CCN(c2ccncc2)CC1 (stereo not drawn)	none (no result: VLA-4 inh, Platelet DG rel, Rce1 inhib)
Cc1nn(Cc2ccc(Cl)cc2)c(C)c1NC(=O)c1cc(-c2ccco2)on1	TAAR1 agonist 64.8, TAAR1 antagonist 84.8 (no result: Rce1 inhib) | TAAR1 ag confirm inactive | Ga16 nonsel ag 15.7 | TAAR1 desensitize 56.2 | Ga16 nonsel ant 42.5
COc1ccc(CCNCC(O)COc2ccc(OC)cc2C(C)(C)C)cc1 (stereo not drawn)	TAAR1 agonist 65.6 | TAAR1 ag confirm 95.8 | Ga16 nonsel ag 13.9 | TAAR1 desensitize 69.6 | Ga16 nonsel ant inactive
Cc1cc(C)nc(OC(C(=O)O)C(OCCc2ccccc2)(c2ccc(F)cc2)c2ccc(F)cc2)n1 (stereo not drawn)	TAAR1 agonist 121.7 | TAAR1 ag confirm 127.8 | Ga16 nonsel ag 89.5 | TAAR1 desensitize inactive | Ga16 nonsel ant inactive
COc1ccc(NC(=O)CN(C)C(=O)C(CCSC)NC(=O)c2ccccc2)cc1 (stereo not drawn)	none

High-throughput results as filed in PubChem BioAssay.
